# Tests used:
# [1] = rodents; cited from earlier work
# [2] = darolutamide 600 mg; ref data on file; cited from earlier work
# [3] = system: CYP3A4; details: healthy volunteers; ref data on file; cited from earlier work
# [4] = molecular target: P-gp (Homo sapiens, UniProt P08183); assay: Efflux in CPT-P1 cells; format: in vitro ADME; details: Caco-2
# In short: (§1)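 Bidirectional transport was measured in wildtype Caco-2 cells and in proprietary derivatives with reduced BCRP (CPT-B1) or P-gp (CPT-P1) expression. Test compound was used at 0.5, 2 and 10 μM in wildtype cells and at 2 μM in the reduced-expression lines. Probe substrates served as positive controls and reference inhibitors as negative controls. Efflux ratios were calculated.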
# [5] = Phase I study: darolutamide effect on rosuvastatin pharmacokinetics; format: in vivo, human; details: darolutamide 600 mg BID with single dose rosuvastatin 5 mg
# [6] = molecular target: T1, BCRP (Homo sapiens, UniProt Q9UNQ0); assay: Efflux in CPT-B1 cells; format: in vitro ADME; details: Caco-2
# T1 sequence (Q9UNQ0 1-655): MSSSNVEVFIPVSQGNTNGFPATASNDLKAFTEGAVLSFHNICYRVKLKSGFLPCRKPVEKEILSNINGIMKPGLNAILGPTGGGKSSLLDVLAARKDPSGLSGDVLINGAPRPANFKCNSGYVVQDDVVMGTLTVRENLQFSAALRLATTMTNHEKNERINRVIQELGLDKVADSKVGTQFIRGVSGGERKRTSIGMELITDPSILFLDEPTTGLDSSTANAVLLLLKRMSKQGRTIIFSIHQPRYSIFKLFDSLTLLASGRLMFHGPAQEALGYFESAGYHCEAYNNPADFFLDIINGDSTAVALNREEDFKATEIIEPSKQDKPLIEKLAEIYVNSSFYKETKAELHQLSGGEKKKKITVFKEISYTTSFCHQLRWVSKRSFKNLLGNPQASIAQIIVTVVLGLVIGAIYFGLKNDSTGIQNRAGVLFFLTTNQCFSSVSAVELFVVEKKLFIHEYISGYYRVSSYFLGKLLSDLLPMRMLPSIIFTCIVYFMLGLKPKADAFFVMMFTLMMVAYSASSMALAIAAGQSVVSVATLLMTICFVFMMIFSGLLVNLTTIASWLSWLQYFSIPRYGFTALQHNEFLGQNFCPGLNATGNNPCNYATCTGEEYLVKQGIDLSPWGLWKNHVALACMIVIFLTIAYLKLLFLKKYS
# In short: as §1
# [7] = molecular target: T1, BCRP; assay: BCRP inhibition in Caco-2 cells; format: in vitro ADME
# In short: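 Efflux transporter inhibition in Caco-2 monolayers. Test compound at 0.25–60 μM. Probe/reference-inhibitor pairs were digoxin/cyclosporin A (P-gp) and cladribine/Ko143 (BCRP). Probe transport was measured with and without test compound, and IC50 was derived from that inhibition.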
# [8] = molecular target: OATP2B1 (Homo sapiens, UniProt O94956); assay: OATP2B1 uptake inhibition in transfected HEK cells; format: in vitro ADME
# Chain of OATP2B1 (O94956 whole entry): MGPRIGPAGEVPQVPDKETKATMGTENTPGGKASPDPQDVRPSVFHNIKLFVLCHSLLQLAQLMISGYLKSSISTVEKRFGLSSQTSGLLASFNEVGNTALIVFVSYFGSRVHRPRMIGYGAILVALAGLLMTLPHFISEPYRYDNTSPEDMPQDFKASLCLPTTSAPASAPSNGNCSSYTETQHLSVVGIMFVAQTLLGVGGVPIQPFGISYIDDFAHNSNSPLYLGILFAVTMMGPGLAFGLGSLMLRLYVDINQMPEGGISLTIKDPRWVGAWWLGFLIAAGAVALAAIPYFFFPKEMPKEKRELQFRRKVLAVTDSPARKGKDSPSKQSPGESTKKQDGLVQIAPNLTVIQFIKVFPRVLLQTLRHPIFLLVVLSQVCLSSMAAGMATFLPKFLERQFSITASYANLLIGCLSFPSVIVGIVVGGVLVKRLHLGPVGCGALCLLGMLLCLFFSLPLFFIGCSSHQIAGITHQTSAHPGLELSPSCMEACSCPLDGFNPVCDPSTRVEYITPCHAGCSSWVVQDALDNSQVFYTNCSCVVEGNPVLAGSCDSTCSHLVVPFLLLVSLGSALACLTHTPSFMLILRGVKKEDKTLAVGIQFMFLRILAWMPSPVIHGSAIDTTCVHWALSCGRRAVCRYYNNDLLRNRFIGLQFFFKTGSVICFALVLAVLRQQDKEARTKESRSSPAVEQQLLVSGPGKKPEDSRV
# In short: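 HEK cells overexpressing NTCP, OAT1, OAT3, OATP2B1, OCT1 or OCT2 were incubated with probe substrate. Pairs were estrone 3-sulfate/cyclosporin A (NTCP), PAH/probenecid (OAT1), furosemide/probenecid (OAT3), estrone 3-sulfate/glibenclamide (OATP2B1), 3H-MPP+/decynium 22 (OCT1) and 3H-MPP+/imipramine (OCT2). IC50 was determined with and without test compound, at ≤50 µM for the parent and ≤10 µM for the metabolite.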
# [9] = format: in vivo, human; details: healthy male volunteers
# [10] = system: P-gp and BCRP; assay: Efflux in wildtype Caco-2 cells; format: in vitro ADME; details: human
# In short: as §1
# [11] = molecular target: T2, UGT1A1 (Homo sapiens, UniProt P22309); assay: UGT1A1 inhibition in human liver microsomes; format: in vitro ADME; details: read-out: Ki, UGT1A1
# T2 sequence (P22309 26-533): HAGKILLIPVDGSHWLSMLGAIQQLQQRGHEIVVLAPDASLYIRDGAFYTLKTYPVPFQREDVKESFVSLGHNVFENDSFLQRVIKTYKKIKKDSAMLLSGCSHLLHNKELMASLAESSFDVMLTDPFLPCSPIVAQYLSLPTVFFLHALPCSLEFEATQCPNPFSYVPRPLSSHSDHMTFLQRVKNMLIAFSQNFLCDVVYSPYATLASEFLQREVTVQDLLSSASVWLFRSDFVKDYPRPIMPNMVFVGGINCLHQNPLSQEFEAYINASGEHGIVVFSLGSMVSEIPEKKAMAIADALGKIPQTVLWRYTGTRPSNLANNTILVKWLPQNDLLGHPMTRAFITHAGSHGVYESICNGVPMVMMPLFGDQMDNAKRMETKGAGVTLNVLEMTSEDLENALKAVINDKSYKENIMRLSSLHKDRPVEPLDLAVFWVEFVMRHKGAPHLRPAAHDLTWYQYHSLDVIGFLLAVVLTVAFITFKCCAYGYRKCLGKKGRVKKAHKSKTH
# In short: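 Glucuronidation of UGT-selective substrates was measured in human liver microsomes with and without test compound, using a rank-order approach. Standard inhibitors for each isoform were incubated in parallel as positive controls.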
# [12] = system: CYP2B6; format: in vitro ADME; details: primary human hepatocytes, three donors, 3 days dosing, 0.005–10 mg/l
# [13] = molecular target: T1, BCRP; assay: Efflux in BCRP-MDCK cells; format: in vitro ADME; details: reduced in the presence of BCRP-specific inhibitor Ko143
# [14] = cited from earlier work
# Chain of P-gp (P08183 whole entry): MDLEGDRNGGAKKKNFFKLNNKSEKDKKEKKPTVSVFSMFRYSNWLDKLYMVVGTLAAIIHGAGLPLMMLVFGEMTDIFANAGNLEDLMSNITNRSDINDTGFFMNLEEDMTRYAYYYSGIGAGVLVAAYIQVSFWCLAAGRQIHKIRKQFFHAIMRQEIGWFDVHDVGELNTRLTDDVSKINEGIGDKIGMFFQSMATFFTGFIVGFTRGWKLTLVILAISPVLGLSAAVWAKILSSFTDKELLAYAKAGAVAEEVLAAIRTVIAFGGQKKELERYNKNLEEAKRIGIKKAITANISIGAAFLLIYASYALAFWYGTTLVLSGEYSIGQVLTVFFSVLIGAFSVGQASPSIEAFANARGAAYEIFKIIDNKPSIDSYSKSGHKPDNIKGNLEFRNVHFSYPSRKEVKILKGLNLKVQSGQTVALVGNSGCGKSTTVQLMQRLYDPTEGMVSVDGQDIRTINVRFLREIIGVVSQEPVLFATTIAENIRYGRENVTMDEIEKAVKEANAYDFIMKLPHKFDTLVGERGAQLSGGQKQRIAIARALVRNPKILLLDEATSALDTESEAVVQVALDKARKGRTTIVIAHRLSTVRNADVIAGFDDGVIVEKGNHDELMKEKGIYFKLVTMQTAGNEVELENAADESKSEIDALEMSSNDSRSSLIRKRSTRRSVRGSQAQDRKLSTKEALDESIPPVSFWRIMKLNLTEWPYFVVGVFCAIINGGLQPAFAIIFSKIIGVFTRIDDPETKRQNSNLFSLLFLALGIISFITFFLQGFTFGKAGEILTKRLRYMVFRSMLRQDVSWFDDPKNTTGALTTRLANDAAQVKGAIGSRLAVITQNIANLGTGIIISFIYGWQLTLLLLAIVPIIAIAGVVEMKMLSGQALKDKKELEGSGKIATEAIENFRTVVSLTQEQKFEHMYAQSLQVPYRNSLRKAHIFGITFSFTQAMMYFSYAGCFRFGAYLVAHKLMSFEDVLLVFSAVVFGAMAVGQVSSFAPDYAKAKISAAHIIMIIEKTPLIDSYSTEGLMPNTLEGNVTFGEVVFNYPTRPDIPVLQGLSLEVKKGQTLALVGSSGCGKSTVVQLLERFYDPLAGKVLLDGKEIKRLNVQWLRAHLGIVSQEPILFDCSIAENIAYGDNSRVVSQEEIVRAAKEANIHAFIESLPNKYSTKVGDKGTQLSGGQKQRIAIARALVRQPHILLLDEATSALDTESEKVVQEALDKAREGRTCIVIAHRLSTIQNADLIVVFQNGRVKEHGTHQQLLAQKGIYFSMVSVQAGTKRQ
compound,measurement,setting,value
"CC(O)c1cc(C(=O)N[C@@H](C)Cn2ccc(-c3ccc(C#N)c(Cl)c3)n2)[nH]n1 (stereo partly shown) [Darolutamide, darolutamide]",penetration of the blood-brain barrier,[1],low penetration
same,clinically relevant intestinal concentration,[2],270 µM
same,share of clearance attributed to CYP3A4 metabolism,[3],30%
same,efflux ratio at 2 μM,[4],3.6
same,effect of rosuvastatin on darolutamide exposure,[5],no clinically relevant effects
same,efflux ratio at 2 μM,[6],36
same,IC50,[7],1.3 µM
same,IC50,[8],> 50 µM
same,safety with concomitant dabigatran etexilate or midazolam,[9],No safety concerns were identified
same,efflux ratio at 0.5 μM,[10],78
same,efflux ratio at 2 μM,[10],98
same,efflux ratio at 10 μM,[10],14
"CC(=O)c1cc(C(=O)N[C@@H](C)Cn2ccc(-c3ccc(C#N)c(Cl)c3)n2)[nH]n1 [Keto-darolutamide, keto-darolutamide]",Ki,[11],8.13 µM
same,maximal fold induction of CYP2B6,[12],< 2 fold
same,efflux ratio,[13],> 2
same,"fraction unbound in human plasma, fold lower compared with darolutamide",[14],~ 40 fold
